According to PubChem BioAssay AID624290 (Broad Institute, 2012):
Values joined by “and” are separate entries in the source; they are usually repeats but may differ in a detail not shown here. Equal values may be shown once. Active and inactive are the calls of the source.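 Rule for the calls: active = compounds dimming the MITF-driven luciferase signal, with fitted AC50 at most twice the top tested dose; inconclusive = flat curves with moderate signal drop, or poor-quality fits; inactive = the rest.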

test system: SK-MEL-5 TRPM1-promoter luciferase reporter, 24 h; assay: decrease of TRPM1 reporter luminescence in SK-MEL-5 – cell-based, dry powder samples, set 2, MITF inhibitor project, dose response (AID 624290)
Procedure, shortened: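 Assay system – TRPM1 promoter–luciferase reporter stably expressed in SK-MEL-5 melanoma cells · Timing – compound pinned one day after plating, 24 h exposure at 37 °C · Measured by – luciferase luminescence with SteadyGlo reagent, 5 min room-temperature incubation · Measure – luminescence change reflecting TRPM1 promoter activity, decrease as inhibition · Control set – parthenolide positive control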

SMILES	AC50
COc1ccc(C2=C(NC(C)=O)C(=O)c3ccccc3C2=O)cc1	4.13 µM
O=C(NC1=C(c2ccc(OC(F)(F)F)cc2)C(=O)c2ccccc2C1=O)c1ccccc1	16.6 µM
O=C(NC1=C(N2CCSCC2)C(=O)c2ccccc2C1=O)c1ccc(Br)cc1	6.2 µM
COc1ccc(C2=C(NC(=O)c3cccc(Cl)c3)C(=O)c3ccccc3C2=O)cc1	15.1 µM
O=C1C(NS(=O)(=O)c2cccs2)=C(N2CCOCC2)C(=O)c2ccccc21	10.2 µM
CC(=O)N(C)C1=C(N2CCN(C)CC2)C(=O)c2ccccc2C1=O	0.432 µM
O=C(NC1=C(c2ccc(OC(F)(F)F)cc2)C(=O)c2ccccc2C1=O)c1ccccc1F	12 µM
NC1=C(c2ccc(OC(F)(F)F)cc2)C(=O)c2ccccc2C1=O	20.9 µM
C[C@@H](NC1=C(Nc2ccccc2)C(=O)c2ccccc2C1=O)c1ccccc1	6.71 µM
C=CCNC1=C(NCCCN2CCOCC2)C(=O)c2ccccc2C1=O	10.5 µM
O=C1C=C(Nc2ccccc2)C(=O)c2ccccc21	4.03 µM
CC(=O)NC1=C(c2ccc(Cl)cc2)C(=O)c2ccccc2C1=O	4.56 µM
COc1ccc(C(=O)NC2=C(c3ccc(OC(F)(F)F)cc3)C(=O)c3ccccc3C2=O)cc1	34.1 µM
O=C1C(NS(=O)(=O)c2ccc(Br)cc2)=C(N2CCCCC2)C(=O)c2ccccc21	10.5 µM
C=CCNC1=C(NCCN(CC)CC)C(=O)c2ccccc2C1=O	1.88 µM
COc1cccc(-c2cc(C(=O)NC3=C(Cl)C(=O)c4ccccc4C3=O)ccc2OC)c1	2.5 µM
C=CCNC1=C(Cl)C(=O)c2ccccc2C1=O	2.22 µM and 1.94 µM
COc1ccc(C2=C(NC(=O)c3ccc(Cl)cc3)C(=O)c3ccccc3C2=O)cc1	12.2 µM
O=C1C(NS(=O)(=O)c2ccc(Br)s2)=C(N2CCSCC2)C(=O)c2ccccc21	12.1 µM
O=C1C(Nc2ccccc2)=C(NS(=O)(=O)c2ccccc2[N+](=O)[O-])C(=O)c2ccccc21	17.9 µM
COc1ccc(S(=O)(=O)N(C(C)=O)c2ccc(OC(C)=O)c3ccccc23)cc1[N+](=O)[O-]	6.36 µM
COc1ccc(C2=C(NC(=O)c3ccc4ccccc4c3)C(=O)c3ccccc3C2=O)cc1	> 70 µM (inactive)
C=CCNC1=C(Nc2ccccc2)C(=O)c2ccccc2C1=O	8.22 µM
O=C(NC1=C(Cl)C(=O)c2ccccc2C1=O)c1ccccc1	0.806 µM
CCN1CCN(C2=C(NS(=O)(=O)c3ccc(Br)cc3)C(=O)c3ccccc3C2=O)CC1	4.27 µM
CCN1CCN(C2=C(NC(=O)c3ccccc3)C(=O)c3ccccc3C2=O)CC1	0.714 µM

SMILES	AC50
CC(=O)NC1=C(c2ccc3c(c2)oc2ccccc23)C(=O)c2ccccc2C1=O	1.04 µM
C=CCNC1=C(N2CCOCC2)C(=O)c2ccccc2C1=O	2.17 µM
C=CCNC1=C(N2CCSCC2)C(=O)c2ccccc2C1=O	5.12 µM
O=C1C(NS(=O)(=O)c2ccc(Br)s2)=C(N2CCCCC2)C(=O)c2ccccc21	16.6 µM
C=C1C(=O)OC2C1CC/C(C)=C\CCC1(C)OC21 (configuration not stated)	5.01 µM
CN1CCN(C2=C(NS(=O)(=O)c3ccc(Br)cc3)C(=O)c3ccccc3C2=O)CC1	1.59 µM
CN1CCN(C2=C(NS(=O)(=O)c3ccc(Br)s3)C(=O)c3ccccc3C2=O)CC1	2.53 µM
CCN1CCN(C2=C(NS(=O)(=O)c3cccs3)C(=O)c3ccccc3C2=O)CC1	2.8 µM
O=C1C(NS(=O)(=O)c2ccc(Br)s2)=C(N2CCOCC2)C(=O)c2ccccc21	10.5 µM
CCN(CC)CCCNC1=C(Nc2ccccc2)C(=O)c2ccccc2C1=O	2.01 µM
O=C(NC1=C(N2CCOCC2)C(=O)c2ccccc2C1=O)c1ccccc1	5.21 µM
CN1CCN(C2=C(Nc3ccccc3)C(=O)c3ccccc3C2=O)CC1	4.21 µM
C=CCNC1=C(NS(=O)(=O)c2ccc(Br)cc2)C(=O)c2ccccc2C1=O	6.19 µM
CCN1c2ccccc2NC2N=C(OC)C(c3ccccc3)C21 (configuration not stated)	2.44 µM
COC1=C(NS(=O)(=O)c2ccccc2)C(=O)c2ccccc2C1=O	4.56 µM
CN1CCN(C2=C(NC(=O)c3ccccc3)C(=O)c3ccccc3C2=O)CC1	0.524 µM
NC1=C(c2ccccc2)C(=O)c2ccccc2C1=O	5.86 µM
C=CCNC1=C(NCC=C)C(=O)c2ccccc2C1=O	> 70 µM (inactive)
O=C1C(Nc2ccccc2)=C(N2CCCCC2)C(=O)c2ccccc21	9.81 µM
COc1ccc(C2=C(NC(=O)c3cccc(OC)c3)C(=O)c3ccccc3C2=O)cc1	7.97 µM
Cc1ccc(C(=O)NC2=C(c3ccccc3)C(=O)c3ccccc3C2=O)o1	4.25 µM
O=C1C(Nc2ccccc2)=C(N2CCSCC2)C(=O)c2ccccc21	11.9 µM
O=C(NC1=C(c2ccccc2)C(=O)c2ccccc2C1=O)c1ccco1	6.33 µM
O=C1C(NS(=O)(=O)c2ccc(Br)cc2)=C(N2CCSCC2)C(=O)c2ccccc21	13.9 µM
O=C(NC1=C(c2ccc(OC(F)(F)F)cc2)C(=O)c2ccccc2C1=O)c1ccco1	14.8 µM
O=C(NC1=C(N2CCSCC2)C(=O)c2ccccc2C1=O)c1ccccc1	3.07 µM

SMILES	AC50
O=C(NC1=C(N2CCCCC2)C(=O)c2ccccc2C1=O)c1ccccc1	> 32 µM (inactive)
CC(=O)NC1=C(c2cccc(Cl)c2)C(=O)c2ccccc2C1=O	2.31 µM
CCN(CC)CCCNC1=C(N(C)C(C)=O)C(=O)c2ccccc2C1=O	0.823 µM
CCN1CCN(C2=C(NS(=O)(=O)c3ccc(Br)s3)C(=O)c3ccccc3C2=O)CC1	2.97 µM
NC1=CC(=O)c2ccccc2C1=O	1.1 µM
COc1ccc(C2=C(N)C(=O)c3ccccc3C2=O)cc1	35.1 µM
C=CCNC1=C(N2CCCCC2)C(=O)c2ccccc2C1=O	0.614 µM
C=CCNC1=C(NC(=O)c2ccccc2)C(=O)c2ccccc2C1=O	17.5 µM
O=C1C(NS(=O)(=O)c2ccc(Br)cc2)=C(c2ccc(OC(F)(F)F)cc2)C(=O)c2ccccc21	10.4 µM
CN1CCN(C2=C(NS(=O)(=O)c3ccccc3)C(=O)c3ccccc3C2=O)CC1	0.984 µM
O=C(NC1=C(c2ccccc2)C(=O)c2ccccc2C1=O)c1ccc(Br)cc1	9.43 µM
CC(=O)NC1=C(c2ccccc2)C(=O)c2ccccc2C1=O	4.94 µM
O=C(NC1=C(N2CCN(c3ccccc3)CC2)C(=O)c2ccccc2C1=O)c1ccccc1	17.1 µM
O=C1C(NS(=O)(=O)c2cccs2)=C(N2CCCCC2)C(=O)c2ccccc21	21.3 µM
Cc1ccc(C(=O)NC2=C(c3ccc(OC(F)(F)F)cc3)C(=O)c3ccccc3C2=O)o1	12.4 µM
CN1CCN(C2=C(NC(=O)c3ccc(Br)cc3)C(=O)c3ccccc3C2=O)CC1	0.685 µM
COc1cccc(C2=C(NC(=O)c3ccccc3)C(=O)c3ccccc3C2=O)c1	13.4 µM
O=C1C(NS(=O)(=O)c2ccccc2)=C(N2CCCCC2)C(=O)c2ccccc21	21.5 µM
O=C1C(Nc2ccccc2)=C(N2CCOCC2)C(=O)c2ccccc21	7.25 µM and 6.91 µM
CC1CCN(CC(CS(=O)(=O)c2ccc([N+](=O)[O-])cc2)N2CCC(C)CC2)CC1 (configuration not stated)	3.87 µM
CC(=O)NC1=C(c2ccc(Oc3ccccc3)cc2)C(=O)c2ccccc2C1=O	17 µM
COc1ccc(C(=O)NC2=C(c3ccc(OC)cc3)C(=O)c3ccccc3C2=O)cc1	5.86 µM
O=C1C(NCCCN2CCOCC2)=C(Nc2ccccc2)C(=O)c2ccccc21	7.78 µM
O=C(NC1=C(c2ccc(OC(F)(F)F)cc2)C(=O)c2ccccc2C1=O)c1ccc(Br)cc1	16.3 µM
C=CCNC1=C(NCCCN(CC)CC)C(=O)c2ccccc2C1=O	2.17 µM
